Sampled rows, rich in hits. Any-hit rate of the full collection: about 2.1%.
Runt-SMMHC FRET: inhibitors of human RUNX1 Runt domain binding to CBFb-SMMHC; Cerulean-Runt/Venus-CBFb-SMMHC FRET ratio 530/480, 1 h; inhibition, % at 20 µM; hit rate 0.74% among 220,000; AID 1434;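 active = mean inhibition across duplicate retests at 20 µM reaching about 50%, limit read from the data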;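 also: 0% = DMSO wells and 100% = wells with excess untagged CBFb-SMMHC; inhibitors lower the FRET ratio by blocking Runt binding to CBFb-SMMHC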
Target sequence (Q01196 whole entry, looked up, the tested form may be a part): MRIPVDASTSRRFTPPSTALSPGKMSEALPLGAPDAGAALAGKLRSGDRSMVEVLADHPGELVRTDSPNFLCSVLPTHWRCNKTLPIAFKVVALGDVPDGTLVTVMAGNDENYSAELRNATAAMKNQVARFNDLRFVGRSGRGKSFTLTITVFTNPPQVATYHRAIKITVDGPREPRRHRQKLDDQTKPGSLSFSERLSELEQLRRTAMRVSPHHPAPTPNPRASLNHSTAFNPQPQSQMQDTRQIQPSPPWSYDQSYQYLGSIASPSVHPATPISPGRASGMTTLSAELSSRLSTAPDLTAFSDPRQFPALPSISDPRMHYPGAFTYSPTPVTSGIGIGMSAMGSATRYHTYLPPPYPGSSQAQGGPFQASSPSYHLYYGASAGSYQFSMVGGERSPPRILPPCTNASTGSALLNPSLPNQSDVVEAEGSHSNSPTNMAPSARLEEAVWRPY
Target sequence (Q13951 whole entry, looked up, the tested form may be a part): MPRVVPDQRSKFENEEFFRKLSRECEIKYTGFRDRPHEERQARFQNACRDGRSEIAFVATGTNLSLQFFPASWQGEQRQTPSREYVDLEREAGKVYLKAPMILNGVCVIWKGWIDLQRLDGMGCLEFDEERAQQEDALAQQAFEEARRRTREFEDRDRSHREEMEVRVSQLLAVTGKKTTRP
Runt-CBFb FRET: inhibitors of human RUNX1 Runt domain binding to CBFb; inhibition, % at 20 µM; hit rate 0.46% among 220,000; Q01196+Q13951; Cerulean-Runt/Venus-CBFb FRET ratio 530/480, 1 h; AID 1496;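 active = inhibition over about 50% at 20 µM in the single-dose screen, limit read from the data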;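 also: 0% = DMSO wells and 100% = excess unlabeled CBFb competitor control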
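Doses: 20 µM compound in 1% DMSO | Material: Cerulean-labeled Runt domain protein | Amount: Each fluorescent fusion protein 100 nM | Schedule: Two 1 h room-temperature incubations shielded from light | Measured by: FRET fluorescence | Evaluation: Loss of energy transfer signal | Controls: Unlabeled CBFb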
Hck-Nef inh: inhibitors of human Hck kinase activated by Nef. P08631. Recombinant Hck-YEEI plus Nef, Z-Lyte FRET kinase assay. inhibition, % at 20 µM. hit rate 0.68% among 220,000. AID 463187;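 active = Hck-Nef kinase inhibition above about 50%, limit read from the data; inactive = inhibition below that limit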;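 also: 0% = DMSO with Hck plus Nef and 100% = Hck alone without Nef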
p97 ATPase inh: blocks human p97 ATPase activity | P55072 | recombinant p97 ATPase, Kinase-Glo ATP luminescence, 3 h | inhibition, % at 8 µM | hit rate 0.42% among 220,000 | AID 1481; in the data active = inhibition above about 15%;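 also: 0% = DMSO vehicle and 100% = wells lacking enzyme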
TbHK1 inh: T. brucei hexokinase 1 inhibition. inhibition, % at 10 µM. recombinant TbHK1, G6PDH-coupled NADH A340. hit rate 0.11% among 220,000. AID 1430;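 active = inhibition of 50% or more in the single-dose primary screen; inactive = inhibition below 50%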
RanGTP-Impb inh: disruptors of Ran-importin-beta complex formation – biochemical, FRET, CFP-Ran, YFP-importin-beta, homogeneous, primary screen. AID 2216. hit rate 1.1% among 300,000. cell-free CFP-Ran/YFP-importin-beta FRET ratio. inhibition, % (no concentration beside the values);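 active = more than half of the replicate wells show a fall in the fluorescence ratio signal beyond about 16%, limit read from the data, passing the limit was not always enough; inconclusive = exactly half of the replicate wells pass the set limit; inactive = fewer than half of replicates pass the limit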;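 also: 0% = DMSO wells and 100% = Ran loaded with GDP instead of GTP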
RUNX1 CBFb TR: inhibitors of human RUNX1 Runt domain binding to CBFb; shares compounds with Runt-CBFb FRET; inhibition, % at 20 µM; TR-FRET RUNX1 Runt domain-CBFb binding; hit rate 20% among 480; in the data active = inhibition above about 40%
YIC FRET counter: counter-screen for RanGTP-importin-beta inhibitors: YIC FRET probe; shares compounds with RanGTP-Impb inh; IC50, µM; Purified YIC probe, intramolecular FRET ratio YFP/CFP; hit rate 40% among 1,000;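 active = fitted half-maximal inhibitory concentration no more than tenfold above the top dose tested; inconclusive = flat fit with 30 to 70% activity, or poor fit; inactive = half-maximal concentration beyond tenfold above the top dose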
Hck Nef conf: confirmation of Hck-Nef kinase inhibitors; calls only at 10 µM; Recombinant Hck-YEEI:Nef, Z-Lyte FRET kinase assay; hit rate 28% among 1,300; shares compounds with Hck-Nef inh; AID 463188;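 active = average inhibition of at least 50%, with Z-scores no higher than 3 in both the phospho-tyrosine peptide and fluorescence counterscreens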
The depositor's hits bear a star; i = inactive; ? = inconclusive; · = not tested or not shown; + = active, no number.

SMILES	Runt-SMMHC FRET	Runt-CBFb FRET	Hck-Nef inh	p97 ATPase inh	TbHK1 inh	RanGTP-Impb inh	RUNX1 CBFb TR	others
Cc1cc2[nH]ncc2cc1NC(N)=S	-5.0	1.2	-5.3	4.0	5.1	0.9	·
CN1c2ccsc2C(O)=C(C(=S)Nc2ccc(F)c(Cl)c2)S1(=O)=O	·	85.2*	3.6	-5.9	-28.5	124.0*	-13.9
CCC(=O)Nc1cccc(NC(=S)NC(=O)c2cccs2)c1	7.5	0.0	3.0	0.3	27.3	24.5*	·	YIC FRET counter=>50
CCOCCCn1c(=N)c(C(=O)NCc2ccc3c(c2)OCO3)cc2c(=O)n3ccccc3nc21	125.3*	51.4*	6.9	-8.1	-13.0	28.8*	25.2
CC(C)(C)OC(=O)NCCc1nnc(SCC(=O)Nc2ccc(Br)cc2)o1	1.0	-1.7	13.7	2.9	-7.4	3.8	·
CCCC1C(C#N)=C(N)Oc2cc(C)n(C)c(=O)c21 (stereo unspecified)	96.9*	94.9*	5.0	1.1	3.9	18.0*	63.0*	YIC FRET counter=>50
CCOC(=O)c1sc(Nc2nc3c(OC)cccc3s2)nc1C	81.7*	84.1*	66.6*	1.7	-9.3	2.1	4.7	Hck Nef conf=i
COc1ccc(C(=O)c2cc3ccc(O)cc3oc2=O)cc1	88.2*	88.0*	31.0	-6.2	-13.5	48.0*	17.4	YIC FRET counter=15.2*
CCOC(=O)c1c(-c2ccsc2)csc1N	-3.4	6.6	5.5	2.2	0.3	0.0	·
COc1ccc([C@@H](C)NC(=O)c2ccc3oc(C(C)C)nc3c2)cc1	·	·	·	·	·	-2.5	·
CSc1nc(-c2ccc(N(C)C)cc2)c(C#N)c(=O)n1C	85.4*	48.3	-44.8	4.4	-10.8	16.9*	·	YIC FRET counter=9.42*
CCCn1c(=N)c(C(=O)NCc2ccc3c(c2)OCO3)cc2c(=O)n3cccc(C)c3nc21	99.3*	71.0*	6.4	-2.1	-8.6	40.2*	-23.6	YIC FRET counter=14.6*
CCC1SC2=NC(C)=C(C(=O)OCCOC)C(/C=C/c3ccccc3OC)N2C1=O (stereo unspecified)	-6.3	-2.6	0.9	-0.2	-16.9	3.1	·
CC(C)OCCCn1c(=N)c(C(N)=S)cc2c(=O)n3ccccc3nc21	65.3*	65.3*	39.8	-2.5	-6.3	13.3	20.5
COc1ccc(-c2nn(-c3ccccc3)cc2/C=C2/SC(=S)N(CCC(=O)O)C2=O)cc1	·	·	·	·	·	-6.6	·
Cn1c(C(=O)NCCN2CCOCC2)cc2c(=O)n3ccccc3nc21	·	·	·	·	·	7.6	·
COc1ccc2nc(C(F)(F)Cl)c(C#N)c(N)c2c1	-0.1	-0.7	10.4	2.0	-32.8	3.0	·
NNc1nc2sc3c(c2c(=O)n1C1CCCCC1)CCN(Cc1ccccc1)C3	54.4*	74.4*	0.2	3.2	-19.4	28.3*	·	YIC FRET counter=0.918*
O=C(O)CN1C(=O)/C(=C/c2ccc(SCc3ccccc3)o2)SC1=S	31.5	70.5*	73.5*	2.3	0.5	·	3.6	Hck Nef conf=i
CN1C(=O)C2(NC(=O)c3ccccc3N2C)c2ccccc21 (stereo unspecified)	-3.5	-1.7	28.7	2.4	-9.0	-3.2	·
O=C1C(Cl)=C(Nc2ccc3cn[nH]c3c2)C(=O)c2ccccc21	31.7	51.2*	-43.2	11.9	-16.0	4.0	-18.7
Cc1nc(N)c(C#N)c(-c2cccnc2)c1C	-2.4	-0.2	-0.5	-1.9	-14.1	3.2	·
C=CCn1c(-c2cccs2)nc2nc3ccccc3nc21	126.1*	55.3*	71.9*	-5.5	-23.0	11.5	-14.9	Hck Nef conf=i
COc1ccc2oc(=O)c(C(=O)NCc3ccccc3)cc2c1	·	·	·	·	·	-2.3	·
CCOc1ccc(-c2csc(NC(=O)CSC3=NC(=O)CN3C(C)=O)n2)c2ccccc12	0.1	-5.8	1.3	1.6	-2.6	?	·
SMILES	Runt-SMMHC FRET	Runt-CBFb FRET	Hck-Nef inh	p97 ATPase inh	TbHK1 inh	RanGTP-Impb inh	RUNX1 CBFb TR	others
COc1ccc(NC(=O)CSCC(=O)Nc2sccc2C#N)cc1	·	·	·	·	·	-2.9	·
OCC1(Cc2ccccc2)CCN(Cc2cnc(-c3ccc(Cl)cc3)nc2)CC1	-1.3	-1.0	20.3	-2.6	-10.4	-0.9	·
CCN(CC)Cc1c(O)c(Cl)cc2c(C)c(C)c(=O)oc12	90.7*	83.0*	77.3*	2.5	-22.5	20.3*	-202.4	YIC FRET counter=30*
CCc1cccc2c(C(=S)N3CCCC3)c[nH]c12	·	·	17.7	4.8	-1.1	?	·
Cc1c(CC(=O)N2CCN(C(=O)C3COc4ccccc4O3)CC2)c(=O)oc2c(C)c(O)ccc12 (stereo unspecified)	·	·	·	·	·	24.0*	·	YIC FRET counter=14.2*
COC(=O)c1ccc(N2CCCCC2)c(N)c1	-0.3	-1.1	19.6	-0.3	-4.9	0.9	·
COc1ccc2cc(C#N)c(N3CCOCC3)nc2c1	·	·	·	·	·	1.7	·
O=c1[nH]c(Nc2ccccn2)cc2ccccc12	·	·	·	·	·	37.7*	·	YIC FRET counter=>50
Cc1c(Cc2ccccc2)c(=O)oc2cc(O)ccc12	127.6*	66.3*	138.9*	6.3	-25.4	3.8	-4.7
CCN1CCN(Cc2c(O)c(Cl)cc3c(C)cc(=O)oc23)CC1	167.9*	93.9*	149.2*	-1.7	-16.9	27.0*	18.1	YIC FRET counter=38.8*
Cc1ccc(/C=N/N2CCN(c3ccccn3)CC2)o1	-0.4	-1.4	16.8	2.9	-12.1	2.4	·
Cc1ccc(S(=O)(=O)c2cc3c(=O)n4ccccc4nc3n(CC3CCCO3)c2=N)cc1C (stereo unspecified)	106.4*	97.8*	3.8	1.3	-11.6	154.3*	29.2
Cc1ccc(C(=O)Nc2ncc3c(Cl)cccc3n2)cc1	1.4	-0.7	-1.6	-27.2	-2.5	0.5	·
COc1ccc(NC2CCCN(C(=O)C3(C)CCCCC3)C2)cc1 (stereo unspecified)	·	·	·	·	·	2.1	·
O=C(O)c1cc(N2N=C(C(F)(F)F)/C(=C/C=C/c3ccco3)C2=O)ccc1Cl	39.3	52.8*	96.8*	13.4	15.8	·	92.1*	Hck Nef conf=+
COC(=O)C1=C(N)Oc2cc(C)n(Cc3ccncc3)c(=O)c2C1c1cccnc1 (stereo unspecified)	·	·	-0.8	-5.8	0.7	-2.6	·
CNc1nc(C)cc(C)c1S(=O)(=O)c1ccc(C)cc1	-4.6	-2.7	2.1	-6.3	-15.3	4.9	·
Cc1nc2[nH]c(=O)c3c(n2n1)NC1=C(C(=O)CC(C)(C)C1)C3c1ccc(F)cc1 (stereo unspecified)	100.4*	80.5*	1.3	-11.2	-19.7	35.1*	-5.7	YIC FRET counter=4.07*
COC(=O)c1cccc(NC(=O)CSc2nnc(C)o2)c1	·	·	·	·	·	0.5	·
COc1c(O)c(O)c2oc(-c3ccccc3)cc(=O)c2c1OC	52.8*	57.6*	66.3*	2.7	-14.0	-2.3	64.8*	Hck Nef conf=+
O=C(O)c1ccc(N/N=C/c2ccc(-c3cccc(Cl)c3)o2)cc1	80.3*	58.5*	53.3*	8.1	-11.9	67.6*	24.9	Hck Nef conf=i

Bioassay records: PubChem BioAssay, several laboratories
